Data published in ChEMBL document CHEMBL1133619, “Use of an additional hydrophobic binding site, the Z site, in the rational drug design of a new class of stronger trypanothione reductase inhibitor, quaternary alkylammonium phenothiazines” (J Med Chem, 2000).
Where “and” joins values, the source holds several entries; their conditions need not be identical. Identical values can stand only once. Calls of active or inactive are those of the source. The calls are words filed in the database; no cut-off is given here.

Assays:
[1] = system: Trypanosoma brucei; experiment: Antiparasitic activity against Trypanosoma brucei; type: functional; details: read-out: ED50 (the source's name)
[2] = molecular target: T1, Trypanothione reductase (Trypanosoma cruzi, UniProt P28593); experiment: (§1) Inhibitory activity against Trypanosoma cruzi trypanothione reductase
T1 sequence (P28593 whole entry): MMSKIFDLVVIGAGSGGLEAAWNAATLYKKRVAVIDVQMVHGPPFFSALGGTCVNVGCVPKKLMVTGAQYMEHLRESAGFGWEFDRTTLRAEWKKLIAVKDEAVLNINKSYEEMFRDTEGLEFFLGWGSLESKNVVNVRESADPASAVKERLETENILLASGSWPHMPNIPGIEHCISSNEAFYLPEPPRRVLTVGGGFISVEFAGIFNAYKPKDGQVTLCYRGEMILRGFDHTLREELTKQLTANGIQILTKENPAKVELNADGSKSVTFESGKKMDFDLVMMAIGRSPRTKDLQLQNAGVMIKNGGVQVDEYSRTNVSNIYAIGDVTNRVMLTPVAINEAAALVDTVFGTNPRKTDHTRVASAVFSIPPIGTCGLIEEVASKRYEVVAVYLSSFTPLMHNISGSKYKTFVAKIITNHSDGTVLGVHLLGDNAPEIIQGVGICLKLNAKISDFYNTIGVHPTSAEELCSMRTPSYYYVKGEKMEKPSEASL
Procedure, shortened: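 T. cruzi TR, isolated enzyme (3 µg/mL), assayed at 25 °C in 0.02 M HEPES pH 7.25 with 0.15 M KCl, 1 mM EDTA and 0.1 mM NADPH. (ZCGdmapa)2 substrate was used at 0.24, 0.12, 0.06 or 0.03 mM, and Ki was fitted as linear competitive.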

[3] = molecular target: T1, Trypanothione reductase; experiment: as §1; remark: listed apart in the source
[4] = molecular target: T2, Glutathione reductase, mitochondrial (Homo sapiens, UniProt P00390); experiment: Inhibitory activity against Human Erythrocyte glutathione reductase (GR).
T2 sequence (P00390 whole entry): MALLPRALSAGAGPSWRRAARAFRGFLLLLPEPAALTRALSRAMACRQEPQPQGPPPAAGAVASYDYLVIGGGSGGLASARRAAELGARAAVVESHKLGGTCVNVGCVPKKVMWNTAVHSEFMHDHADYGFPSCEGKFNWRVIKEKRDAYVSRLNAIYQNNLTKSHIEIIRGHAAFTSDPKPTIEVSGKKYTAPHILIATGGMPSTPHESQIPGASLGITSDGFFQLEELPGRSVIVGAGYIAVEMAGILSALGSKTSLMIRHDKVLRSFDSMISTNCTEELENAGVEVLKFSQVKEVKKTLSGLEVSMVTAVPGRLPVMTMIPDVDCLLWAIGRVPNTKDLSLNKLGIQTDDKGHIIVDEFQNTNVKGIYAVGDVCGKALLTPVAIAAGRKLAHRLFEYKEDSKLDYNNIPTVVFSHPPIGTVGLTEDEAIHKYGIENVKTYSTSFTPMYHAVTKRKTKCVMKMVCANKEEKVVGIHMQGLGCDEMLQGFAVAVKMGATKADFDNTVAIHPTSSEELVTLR

[5] = system: Trypanosoma cruzi; experiment: Antiparasitic activity against Trypanosoma cruzi.; type: functional; details: read-out: ED50 (the source's name)
[6] = system: Trypanosoma cruzi; experiment: Antiparasitic activity against Trypanosoma cruzi at the dose of 1 uM; type: functional
[7] = system: Trypanosoma cruzi; experiment: Antiparasitic activity against Trypanosoma cruzi at the dose of 3 uM; type: functional
[8] = molecular target: T3, Glutathione reductase, mitochondrial (Homo sapiens) (UniProt P00390); experiment: Compound at 1 mM was tested for the inhibition of human erythrocyte glutathione reductase; No inhibition
T3 sequence (whole entry): T2 sequence (P00390 whole entry)

[9] = system: Trypanosoma brucei; experiment: Activity against Trypanosoma brucei.

In the case of Cc1ccc(C[N+](C)(C)CCCN2c3ccccc3Sc3ccc(Cl)cc32)cc1, the EC50 [1] is reported as 0.205 µg/mL and 410 nM, the Ki [2] is reported as 1.8 µM and the IC50 [3] is reported as 10.8 µM.
With C[N+](C)(CCCN1c2ccccc2Sc2ccc(Cl)cc21)CC1CCCCC1 the EC50 [1] was 0.159 µg/mL and 320 nM, the Ki [2] was 2.3 µM and the Ki [4] was 2000 µM. For the same molecule, the IC50 [3] was 10.5 µM.
Cc1ccc(C[N+](C)(C)CCCN2c3ccccc3Sc3ccc(Cl)cc32)cc1C showed a Ki [2] of 0.47 µM and an IC50 [3] of 3.9 µM.
In the case of C[N+](C)(CCCN1c2ccccc2Sc2ccc(Cl)cc21)Cc1ccc(Cl)c(Cl)c1, the EC50 [1] is reported as 0.546 µg/mL and 1.07 µM, the Ki [2] is reported as 0.12 µM and the IC50 [3] is reported as 0.78 µM.
In the case of C[N+](C)(CCCN1c2ccccc2Sc2ccc(Cl)cc21)Cc1cccc(Cl)c1, the EC50 [1] is reported as 0.245 µg/mL and 470 nM, the Ki [2] is reported as 2.4 µM and the IC50 [3] is reported as 6.6 µM.
In the case of C[N+](C)(CCCN1c2ccccc2Sc2ccc(Cl)cc21)Cc1ccc([N+](=O)[O-])cc1.[Cl-], the EC50 [1] is reported as 0.348 µg/mL and 650 nM, the Ki [2] is reported as 2.98 µM and the IC50 [3] is reported as 17.9 µM.
In the case of C[N+](C)(CCCN1c2ccccc2Sc2ccc(Cl)cc21)Cc1ccc(Cl)cc1, the EC50 [1] is reported as 0.675 µg/mL and 1.41 µM, the Ki [2] is reported as 1.7 µM and the Ki [4] is reported as 2200 µM. It also gave an IC50 [3] of 12.7 µM.
In the case of C[N+](C)(CCCN1c2ccccc2Sc2ccc(Cl)cc21)Cc1ccc(Br)cc1, the EC50 [1] is reported as 0.508 µg/mL and 900 nM, the Ki [2] is reported as 1.5 µM and the IC50 [3] is reported as 11.9 µM.
In the case of COc1cc(C[N+](C)(C)CCCN2c3ccccc3Sc3ccc(Cl)cc32)cc(OC)c1, the Ki [2] is reported as 0.77 µM and the IC50 [3] is reported as 5.4 µM.
In the case of C[N+](C)(CCCN1c2ccccc2Sc2ccc(Cl)cc21)Cc1ccc(OCc2ccccc2)cc1, the EC50 [1] is reported as 0.191 µg/mL and 350 nM, the Ki [2] is reported as 0.47 µM and the IC50 [3] is reported as 10.4 µM.
With C[N+](C)(CCCN1c2ccccc2Sc2ccc(Cl)cc21)Cc1ccc2ccccc2c1 the EC50 [1] was 0.068 µg/mL and 120 nM, the Ki [2] was 1.55 µM and the IC50 [3] was 9.3 µM.
With CC(C)(C)c1ccc(C[N+](C)(C)CCCN2c3ccccc3Sc3ccc(Cl)cc32)cc1 the EC50 [1] was 0.023 µg/mL and 42 nM, the Ki [2] was 0.68 µM and the EC50 [5] was less than 1 µM. The inhibition at 1 µM [6] was 59.2%, the IC50 [3] was 4.1 µM and the inhibition at 3 µM [7] was 66.2%.
With C[N+](C)(CCCN1c2ccccc2Sc2ccc(Cl)cc21)C(c1ccccc1)c1ccccc1 the EC50 [1] was 0.035 µg/mL and 62 nM, the Ki [2] was 0.71 µM and the IC50 [3] was 1.2 µM.
For C[N+](C)(CCCN1c2ccccc2Sc2ccc(Cl)cc21)Cc1c(F)c(F)c(F)c(F)c1F, the EC50 [1] was 1.48 µg/mL and 2.55 µM, the Ki [2] was 1.67 µM and the IC50 [3] was 10 µM.
Work on C[N+](C)(CCCN1c2ccccc2Sc2ccc(Cl)cc21)CC(=O)C12CC3CC(CC(C3)C1)C2 yielded a Ki [2] of 1.23 µM and an IC50 [3] of 12.8 µM.
For C[N+](C)(CCCN1c2ccccc2Sc2ccc(Cl)cc21)Cc1ccccc1, the Ki [2] was 1.3 µM and the IC50 [3] was 8.02 µM.
CN(C)CCCN1c2ccccc2Sc2ccc(Cl)cc21 was tested, and the NI [8] was “inactive”.
For COc1ccc2c(C[N+](C)(C)CCCN3c4ccccc4Sc4ccc(Cl)cc43)cc(=O)oc2c1, the EC50 [1] was 3.11 µg/mL and 5.28 µM, the Ki [2] was 0.56 µM and the IC50 [3] was 2.95 µM.
For C[N+](C)(CCCN1c2ccccc2Sc2ccc(Cl)cc21)CC(=O)c1ccc2ccc3cccc4ccc1c2c34, the ED50 [9] was 0.475 µg/mL.
With C[N+](C)(C)CCCN1c2ccccc2Sc2ccc(Cl)cc21 the Ki [2] was 1.1 µM and the IC50 [3] was 28 µM.
With Cc1cc(C(=O)C[N+](C)(C)CCCN2c3ccccc3Sc3ccc(Cl)cc32)ccc1Cl the EC50 [1] was 0.159 µg/mL and 280 nM, the Ki [2] was 1.43 µM and the IC50 [3] was 8.6 µM.
